Data taken from paper PMC2233905 (The Journal of General Physiology, 2004).

What was measured:
[1] = ref Fischer et al., 1997, 1998; cited from earlier work
breast cancer cells = details: ref Ouadid-Ahidouch et al., 2001; cited from earlier work
hEag1 channels [2] = target: T1, hEag1 channels (Homo sapiens, UniProt O95259); assay: Cell-attached patch recordings of hEag1 currents, drug in bath; type: cell-based; details: 140 mM external K+, 60 mV
T1 sequence (O95259 1-989): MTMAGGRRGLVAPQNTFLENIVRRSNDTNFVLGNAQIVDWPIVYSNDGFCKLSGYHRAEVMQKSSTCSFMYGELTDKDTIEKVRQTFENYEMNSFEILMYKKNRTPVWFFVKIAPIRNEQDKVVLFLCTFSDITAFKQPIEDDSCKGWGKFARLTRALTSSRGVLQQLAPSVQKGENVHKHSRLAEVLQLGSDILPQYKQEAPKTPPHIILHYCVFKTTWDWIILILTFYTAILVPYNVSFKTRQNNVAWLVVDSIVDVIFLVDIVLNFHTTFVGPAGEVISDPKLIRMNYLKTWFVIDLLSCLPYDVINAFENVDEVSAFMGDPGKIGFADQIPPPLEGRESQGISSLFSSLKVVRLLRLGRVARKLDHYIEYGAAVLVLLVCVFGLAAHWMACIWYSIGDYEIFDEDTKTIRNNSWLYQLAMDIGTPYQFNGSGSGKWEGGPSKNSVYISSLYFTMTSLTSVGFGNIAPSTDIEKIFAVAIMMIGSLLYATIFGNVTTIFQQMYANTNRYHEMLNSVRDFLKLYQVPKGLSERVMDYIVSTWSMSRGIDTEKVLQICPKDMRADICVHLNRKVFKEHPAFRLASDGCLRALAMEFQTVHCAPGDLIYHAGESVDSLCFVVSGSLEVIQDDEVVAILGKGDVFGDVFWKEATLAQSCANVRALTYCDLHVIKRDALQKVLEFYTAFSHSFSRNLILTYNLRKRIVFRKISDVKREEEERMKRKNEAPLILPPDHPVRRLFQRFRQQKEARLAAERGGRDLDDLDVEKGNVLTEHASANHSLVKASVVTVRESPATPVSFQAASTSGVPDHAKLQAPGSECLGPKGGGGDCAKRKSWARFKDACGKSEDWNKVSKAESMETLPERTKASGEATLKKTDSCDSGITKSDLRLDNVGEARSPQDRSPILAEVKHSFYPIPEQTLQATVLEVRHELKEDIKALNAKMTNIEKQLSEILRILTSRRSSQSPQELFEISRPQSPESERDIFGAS
In short: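 hEag1-expressing cells grown 24–72 h on poly-L-lysine-coated coverslips; cell-attached patches at room temperature. Bath held 140 mM K+; pipette held control external solution (160 NaCl, 2.5 KCl, 2 CaCl2, 1 MgCl2, 10 HEPES, pH 7.4) without glucose. 1-s steps to 60 mV from −70 mV were recorded before, during and after washout of bath-applied drug.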

hEag1 channels [3] = target: T1, hEag1 channels; assay: hEag1 channels expressed in Xenopus oocytes; type: cell-based
[4] = test system: IRK1 inward rectifier K^+ channels; details: concentrations up to 10 μM; ref Suessbrich et al., 1996; cited from earlier work
hEag1 channels [5] = target: T1, hEag1 channels; assay: Outside-out patch recordings of hEag1 currents; type: cell-based
In short: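 Outside-out patches from hEag1-expressing cells at room temperature. Successive 6-s recordings at 80 mV; drug applied to the extracellular face for 2.5 s, then removed. Currents were divided point-wise by control traces, and the time course was fitted with a single exponential to give the block or equilibration time constant and the steady-state fraction blocked.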

hEag1 channels [6] = target: T1, hEag1 channels; assay: Whole-cell patch-clamp of hEag1 currents in stably transfected HEK-293 cells; type: cell-based
[7] = 10 μM imipramine or 1 μM astemizole
[8] = 200 μM internal TEA, 80 mV, 10 μM imipramine or 1 μM astemizole
[9] = control, 80 mV, 10 μM imipramine or 1 μM astemizole
[10] = nonsaturating concentrations, 80 mV

For `COc1ccc(CCN2CCC(Nc3nc4ccccc4n3Cc3ccc(F)cc3)CC2)cc1` [astemizole], the “pK a1” value [1] is listed as 5.6, the “pK a2” value [1] is listed as 8.5 and the “effect on proliferation rate” value (breast cancer cells) is listed as “significant reduction”. For the same compound, the “block of channels in cell-attached patches by bath application” value (hEag1 channels [2]) was “blocked”, the IC50 (hEag1 channels [3]) was about 1500 nM and the effect on current [4] was “no significant effects”. For the same compound, the “time constant of block (equilibration of neutral drug) in outside-out patches” value (hEag1 channels [5]; bath pH 6.0, pipette pH 7.4) was 1.7 s, the “rate of the equilibration process across the membrane” value (hEag1 channels [5]; outside-out, bath pH 6.0) was 0.6 s⁻¹ and the Kd (hEag1 channels [6]) was 109 nM. The “voltage dependence of block” value (hEag1 channels [6]) was “insensitive to membrane potential”, the current blocked (hEag1 channels [6]; 100 nM astemizole in the presence of 5 μM imipramine, 60 mV) was 38 ± 5% and the current blocked (hEag1 channels [6]; 100 nM astemizole, control external solution, 60 mV) was 66 ± 3%. The “k of exponential fit to τclose(V) (tail current deactivation)” value (hEag1 channels [6]; [7]) was −0.025, the “τ(0) of exponential fit to τclose(V) (tail current deactivation)” value (hEag1 channels [6]; [7]) was 10.75 ms and the “τ∞ of exponential fit to τclose(V) (tail current deactivation)” value (hEag1 channels [6]; [7]) was 0.75 ms. For the same compound, the “effect on whole-cell current when added to the intracellular solution” value (hEag1 channels [6]; 25 μM in intracellular pH 6.4 solution (unpublished data)) was “substantial block”, the “reduction of potency in the presence of internal TEA” value (hEag1 channels [6]; 200 μM internal TEA) was about 50% and the current blocked (hEag1 channels [6]; [8]) was 42 ± 12%. For the same compound, the τblock (hEag1 channels [6]; [8]) was 1084 ± 158 ms, the “effect of external TEA on the block” value (hEag1 channels [6]; 7 mM external TEA) was “did not affect” and the IC50 (hEag1 channels [6]; IC50(V), voltage-independent line through IC50 data, test potentials 20–120 mV) was 120 nM. For the same compound, the IC50 (hEag1 channels [6]; IC50, whole-cell, pHext//pHint 6.4//7.35) was 419 ± 68 nM, the IC50 (hEag1 channels [6]; IC50, whole-cell, pHext//pHint 7.4//6.4) was 54 ± 12 nM and the IC50 (hEag1 channels [6]; IC50, whole-cell, pHext//pHint 7.4//8.4) was 556 ± 69 nM. For the same compound, the IC50 (hEag1 channels [6]; IC50, whole-cell, pHext//pHint 8.4//7.35) was 37 ± 7 nM, the current blocked (hEag1 channels [6]; [9]) was 87 ± 3% and the τblock (hEag1 channels [6]; [9]) was 317 ± 73 ms. The “slope of logIC50 versus difference between pHext and pHint” value (hEag1 channels [6]; linear fit) was −0.53, the “slope of linear fit of τblock^−1 versus concentration” value (hEag1 channels [6]; [10]) was 4 s^−1μM^−1 and the “y intercept of linear fit of τblock^−1 versus concentration” value (hEag1 channels [6]; [10]) was 0.4 µM. For the same compound, the “time constant of block washout” value (hEag1 channels [6]; pHext 7.4, pHint 6.4) was 235 s, the “time course of block onset” value (hEag1 channels [6]; pHext 7.4, pHint 6.4, 250 nM astemizole) was 60 s and the “time constant of block washout” value (hEag1 channels [6]; pHext 7.4, pHint 8.4) was 25 s. For the same compound, the “time course of block onset” value (hEag1 channels [6]; pHext 7.4, pHint 8.4, 5 μM astemizole) was 20 s, the “Hill coefficient of dose–response plot” value (hEag1 channels [6]; whole-cell, 80 mV) was 1.32 and the “Hill coefficient of fit to τblock versus concentration” value (hEag1 channels [6]; whole-cell, 80 mV) was 1.32. For the same compound, the “time constant of current decay (τblock) at the IC50 concentration” value (hEag1 channels [6]; whole-cell, 80 mV) was about 500 ms, the “τblock, maximum of Hill fit” value (hEag1 channels [6]; whole-cell, 80 mV) was 1.33 s and the “τblock, minimum of Hill fit” value (hEag1 channels [6]; whole-cell, 80 mV) was 0.024 s.
